Active and inactive are the calls of the source. No cut-off for these calls is given here.
What was measured:
[1] = target: MAP kinase p38 (Mus musculus) (UniProt P47811+O08911+Q9WUI1+Q9Z1B7); experiment: Inhibition of LPS-induced MAPK p38 phosphorylation in mouse RAW264.7 cells up to 10 ug/ml preincubated for 2 hrs followed by LPS stimulation for 15 mins by Western blot method; type: cell-based
In short: (§1)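 RAW 264.7 cells were preincubated 2 h at 0.1, 1 or 10 μg/mL, then exposed to LPS 1 μg/mL for 15 min. Lysates were resolved on 8% SDS-PAGE, transferred to PVDF and probed for the phosphorylated MAP kinases. Detection was by ECL, with membranes reprobed for β-actin as loading control.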

[2] = target: Transcription factor p65 (Mus musculus) (UniProt Q04207); experiment: Inhibition of p65 nuclear translocation in LPS-stimulated mouse RAW264.7 cells preincubated for 2 hrs followed by LPS stimulation for 4 hrs by Western blot method
In short: (§2)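 Pretreatment was 2 h (0.1, 1, 10 μg/mL), then LPS 1 μg/mL for 4 h. Cytosolic extracts came from a 1500g, 10 min, 4 °C spin and nuclear fractions from 13000g, 10 min, 4 °C. p65, c-Jun and c-Fos were detected by Western blot (8% SDS-PAGE, PVDF, ECL), with β-actin as reprobe control.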

[3] = target: Mitogen-activated protein kinase 1 and 3 (ERK2 and ERK1) (Mus musculus) (UniProt P63085+Q63844); experiment: Inhibition of LPS-induced ERK1/2 phosphorylation in mouse RAW264.7 cells up to 10 ug/ml preincubated for 2 hrs followed by LPS stimulation for 15 mins by Western blot method; type: cell-based; in short: as §1
RAW264.7 [4] = experiment: Anti-inflammatory activity in mouse RAW264.7 cells transfected with ATF-3 shRNA assessed as reduction in LPS-induced IL-6 production at 10 ug/ml preincubated for 2 hrs followed by LPS stimulation for 24 hrs by ELISA; type: functional, cell-based
In short: (§3)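 Cells received compound at 10 μg/mL for 2 h, then LPS 1 μg/mL for 24 h. TNF-α and IL-6 in the medium were measured by ELISA and compared with control shRNA cells.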

RAW264.7 [5] = experiment: Cytotoxicity against mouse RAW264.7 cells assessed as reduction in cell viability up to 100 ug/ml after 24 hrs by MTT assay; type: cell-based; settings: raw264.7, 24 h
In short: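 RAW 264.7 cells were seeded at 5 × 10^4 per well and exposed 24 h to 0.1, 1, 10, 50 and 100 μg/mL. MTT was then added in full DMEM for 4 h, formazan was dissolved in DMSO, and OD was read at 550 nm.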

RAW264.7 [6] = experiment: Anti-inflammatory activity in mouse RAW264.7 cells assessed as reduction in LPS-induced TNFalpha production preincubated for 2 hrs followed by LPS stimulation for 24 hrs by ELISA; type: functional, cell-based
In short: (§4)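 RAW 264.7 cells (DMEM, 10% heat-inactivated FBS, 37 °C, 5% CO2) pretreated 2 h with compound at 0.1, 1 or 10 μg/mL, then LPS 1 μg/mL for 24 h. TNF-α and IL-6 in the supernatant measured by sandwich ELISA. Dexamethasone 10 and 20 μM served as reference. Means ± SEM of quintuplicate replicates, one representative experiment.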

[7] = target: Transcription factor Jun (Homo sapiens) (UniProt P05412); experiment: Inhibition of AP-1 (unknown origin) activation expressed in LPS-stimulated mouse RAW264.7 cells preincubated for 2 hrs followed by LPS stimulation for 4 hrs by luciferase reporter gene assay; type: cell-based
In short: (§5)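 Cells were plated at 5 × 10^5/mL and transiently cotransfected by lipofection with pGL3-NF-κB-Luc or pGL2-AP-1-Luc plus a normalization plasmid. After 24 h they were pretreated 2 h with the compound (0.1, 1, 10 μg/mL for NF-κB), then given LPS 1 μg/mL for 4 h. Cells were washed in cold PBS, and luciferase was read in the lysates.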

RAW264.7 [8] = experiment: Anti-inflammatory activity in mouse RAW264.7 cells transfected with ATF-3 shRNA assessed as reduction in LPS-induced TNFalpha production at 10 ug/ml preincubated for 2 hrs followed by LPS stimulation for 24 hrs by ELISA; type: functional, cell-based; in short: as §3
[9] = target: Proto-oncogene c-Fos (Mus musculus) (UniProt P01101); experiment: Inhibition of LPS-induced nuclear translocation of AP-1 c-Fos component in mouse RAW264.7 cells up to 10 ug/ml preincubated for 2 hrs followed by LPS stimulation for 4 hrs by Western blot method
Mus musculus = species on record: Mus musculus; experiment: Inhibition of LPS-induced JNK phosphorylation in mouse RAW264.7 cells up to 10 ug/ml preincubated for 2 hrs followed by LPS stimulation for 15 mins by Western blot method; type: cell-based; in short: as §1
RAW264.7 [10] = experiment: Anti-inflammatory activity in mouse RAW264.7 cells assessed as reduction in LPS-induced IL-6 production preincubated for 2 hrs followed by LPS stimulation for 24 hrs by ELISA; type: functional, cell-based; in short: as §4
[11] = target: Transcription factor Jun (Mus musculus) (UniProt P05627); experiment: Inhibition of LPS-induced nuclear translocation of AP-1 c-Jun component in mouse RAW264.7 cells up to 10 ug/ml preincubated for 2 hrs followed by LPS stimulation for 4 hrs by Western blot method; type: cell-based; in short: as §2
[12] = target: T1, NF-kappa-B inhibitor alpha (Mus musculus) (UniProt Q9Z1E3); experiment: Inhibition of LPS-induced degradation of IkappaB-alpha in mouse RAW264.7 cells at 10 ug/ml preincubated for 2 hrs followed by LPS stimulation up to 45 mins by Western blot method; type: cell-based
T1 sequence (whole entry): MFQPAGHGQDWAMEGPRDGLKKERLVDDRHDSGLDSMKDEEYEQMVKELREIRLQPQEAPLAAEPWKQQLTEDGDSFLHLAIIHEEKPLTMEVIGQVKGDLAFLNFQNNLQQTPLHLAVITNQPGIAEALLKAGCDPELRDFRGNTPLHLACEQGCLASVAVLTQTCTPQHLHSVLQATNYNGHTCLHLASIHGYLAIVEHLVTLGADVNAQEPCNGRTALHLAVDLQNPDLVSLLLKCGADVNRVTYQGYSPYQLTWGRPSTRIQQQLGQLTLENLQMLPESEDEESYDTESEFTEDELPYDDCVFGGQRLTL
In short: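 Cells were pretreated 2 h with 10 μg/mL, then given LPS 1 μg/mL for varying times. IκBα was detected in lysates by Western blot with ECL, using β-actin as internal control. Results are representative of three experiments.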

Homo sapiens = species on record: Homo sapiens; experiment: Inhibition of NF-kB (unknown origin) activation expressed in LPS-stimulated mouse RAW264.7 cells up to 10 ug/ml preincubated for 2 hrs followed by LPS stimulation for 4 hrs by luciferase reporter gene assay; type: cell-based; in short: as §5
RAW264.7 [13] = experiment: Induction of LPS-induced ATF-3 expression in mouse RAW264.7 cells preincubated for 2 hrs followed by LPS stimulation for 4 hrs by Western blot method; type: functional, cell-based
In short: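 Cells were pretreated 2 h (0.1–10 μg/mL), then stimulated with LPS 1 μg/mL for 4 h. ATF-3 was detected by Western blot (8% SDS-PAGE, PVDF, ECL) and quantified by densitometry, normalized to β-actin, in arbitrary units. Blots are representative of three experiments.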

RAW264.7 [14] = experiment: Anti-inflammatory activity in mouse RAW264.7 cells assessed as reduction in LPS-induced NO production up to 10 ug/ml preincubated for 2 hrs followed by LPS stimulation for 24 hrs by Griess assay; type: functional, cell-based
In short: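 RAW 264.7 cells were pretreated 2 h with 0.1–10 μg/mL, then given LPS 1 μg/mL for 24 h. Supernatant was mixed 1:1 with Griess reagent (sulfanilamide in 5% phosphoric acid plus α-naphthylamide) for 15 min at room temperature, and A550 was read. Nitrite served as the NO index. Dexamethasone 10 and 20 μM was the reference. Quintuplicates, mean ± SEM.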

Chain of Transcription factor Jun (Homo sapiens) (P05412 whole entry): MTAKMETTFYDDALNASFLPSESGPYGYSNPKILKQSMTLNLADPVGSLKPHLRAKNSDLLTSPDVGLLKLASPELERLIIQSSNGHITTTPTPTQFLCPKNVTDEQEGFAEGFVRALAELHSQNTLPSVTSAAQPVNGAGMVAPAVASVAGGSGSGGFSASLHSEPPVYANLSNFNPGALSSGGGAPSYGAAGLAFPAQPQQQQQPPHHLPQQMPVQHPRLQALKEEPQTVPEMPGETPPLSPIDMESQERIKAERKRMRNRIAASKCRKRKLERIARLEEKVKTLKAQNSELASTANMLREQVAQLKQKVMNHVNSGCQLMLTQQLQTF
Chain of Mitogen-activated protein kinase 1 and 3 (ERK2 and ERK1) (Mus musculus) (P63085 whole entry, looked up): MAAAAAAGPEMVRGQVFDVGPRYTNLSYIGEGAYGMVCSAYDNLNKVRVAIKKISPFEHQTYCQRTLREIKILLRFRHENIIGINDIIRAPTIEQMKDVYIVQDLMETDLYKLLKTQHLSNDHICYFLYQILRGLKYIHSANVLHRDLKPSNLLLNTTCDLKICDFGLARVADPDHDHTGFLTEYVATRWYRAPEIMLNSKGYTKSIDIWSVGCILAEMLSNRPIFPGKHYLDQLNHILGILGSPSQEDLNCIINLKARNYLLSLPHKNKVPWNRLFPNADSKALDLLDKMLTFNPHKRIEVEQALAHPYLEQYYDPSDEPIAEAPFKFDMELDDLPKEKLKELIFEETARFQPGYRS
Chain of Mitogen-activated protein kinase 1 and 3 (ERK2 and ERK1) (Mus musculus) (Q63844 whole entry, looked up): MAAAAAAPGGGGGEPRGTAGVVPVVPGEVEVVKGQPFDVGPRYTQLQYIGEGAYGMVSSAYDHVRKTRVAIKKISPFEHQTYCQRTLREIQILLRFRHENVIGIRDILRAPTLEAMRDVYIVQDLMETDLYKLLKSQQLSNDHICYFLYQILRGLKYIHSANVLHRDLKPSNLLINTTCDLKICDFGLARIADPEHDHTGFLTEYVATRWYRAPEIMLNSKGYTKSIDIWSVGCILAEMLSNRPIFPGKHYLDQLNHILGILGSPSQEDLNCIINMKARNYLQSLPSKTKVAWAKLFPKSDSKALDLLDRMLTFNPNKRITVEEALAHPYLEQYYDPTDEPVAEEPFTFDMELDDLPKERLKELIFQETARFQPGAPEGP
Chain of Transcription factor Jun (Mus musculus) (P05627 whole entry): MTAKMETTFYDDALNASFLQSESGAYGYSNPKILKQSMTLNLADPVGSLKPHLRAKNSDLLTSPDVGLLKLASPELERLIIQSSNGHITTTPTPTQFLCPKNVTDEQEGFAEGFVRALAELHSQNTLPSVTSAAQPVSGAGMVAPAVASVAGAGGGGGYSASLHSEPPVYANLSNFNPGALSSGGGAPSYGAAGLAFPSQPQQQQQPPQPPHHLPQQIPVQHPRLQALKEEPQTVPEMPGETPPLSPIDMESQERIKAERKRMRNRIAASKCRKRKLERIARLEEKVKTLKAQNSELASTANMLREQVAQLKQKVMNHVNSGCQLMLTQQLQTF
Chain of Transcription factor p65 (Mus musculus) (Q04207 whole entry): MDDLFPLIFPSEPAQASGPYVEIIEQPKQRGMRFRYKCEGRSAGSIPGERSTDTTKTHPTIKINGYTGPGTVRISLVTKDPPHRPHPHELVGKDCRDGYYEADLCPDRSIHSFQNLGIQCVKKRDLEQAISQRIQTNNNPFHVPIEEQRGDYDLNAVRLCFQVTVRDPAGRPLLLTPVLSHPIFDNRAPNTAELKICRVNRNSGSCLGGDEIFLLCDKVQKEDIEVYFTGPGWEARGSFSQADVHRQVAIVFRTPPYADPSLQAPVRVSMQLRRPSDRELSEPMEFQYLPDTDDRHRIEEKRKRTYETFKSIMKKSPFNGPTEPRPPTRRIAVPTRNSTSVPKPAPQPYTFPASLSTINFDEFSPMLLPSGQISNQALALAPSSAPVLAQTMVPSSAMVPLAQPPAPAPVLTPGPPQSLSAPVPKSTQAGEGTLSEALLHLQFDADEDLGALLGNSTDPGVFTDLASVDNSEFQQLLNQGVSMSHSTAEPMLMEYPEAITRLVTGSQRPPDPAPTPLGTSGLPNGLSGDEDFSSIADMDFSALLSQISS
Chain of Proto-oncogene c-Fos (Mus musculus) (P01101 whole entry, looked up): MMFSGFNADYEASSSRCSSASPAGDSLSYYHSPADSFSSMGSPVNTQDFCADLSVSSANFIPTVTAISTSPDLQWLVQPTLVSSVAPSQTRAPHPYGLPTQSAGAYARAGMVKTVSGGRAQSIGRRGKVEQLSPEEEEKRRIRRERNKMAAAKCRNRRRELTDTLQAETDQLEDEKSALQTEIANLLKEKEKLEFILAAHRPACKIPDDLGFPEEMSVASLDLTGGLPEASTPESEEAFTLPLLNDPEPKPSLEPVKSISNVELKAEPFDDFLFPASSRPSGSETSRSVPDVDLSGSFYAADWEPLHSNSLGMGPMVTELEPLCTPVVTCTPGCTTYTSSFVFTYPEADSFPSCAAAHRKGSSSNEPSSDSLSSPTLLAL

NCCCOc1cccc(C(=O)O)c1N
inhibition [1]: inactive
inhibition [2]: Dose-dependent effect
inhibition [3]: Active
Activity (RAW264.7 [4]): inactive
Activity (RAW264.7 [5]): Non-Toxic
Activity (RAW264.7 [6]): Dose-dependent effect
inhibition [7]: Dose-dependent effect
Activity (RAW264.7 [8]): inactive
inhibition [9]: Active
inhibition (Mus musculus): Active
Activity (RAW264.7 [10]): Dose-dependent effect
inhibition [11]: Active
inhibition [12]: Active
inhibition (Homo sapiens): Active
Activity (RAW264.7 [13]): Active
Activity (RAW264.7 [14]): inactive

From ChEMBL document CHEMBL4004813, “Oscarellin, an Anthranilic Acid Derivative from a Philippine Sponge, Oscarella stillans, as an Inhibitor of Inflammatory Cytokines in Macrophages” (J Nat Prod, 2017)
